Consider 17 compounds from ChEMBL document CHEMBL4312019, “Design, synthesis, and evaluation of compounds capable of reducing Pseudomonas aeruginosa virulence” (Eur J Med Chem, 2020).

The source made the active and inactive calls. No cut-off for these calls is given here. Where only a bound is given, the exact number is not on record here.

Chain of Voltage-gated inwardly rectifying potassium channel KCNH2 (Q12809 whole entry): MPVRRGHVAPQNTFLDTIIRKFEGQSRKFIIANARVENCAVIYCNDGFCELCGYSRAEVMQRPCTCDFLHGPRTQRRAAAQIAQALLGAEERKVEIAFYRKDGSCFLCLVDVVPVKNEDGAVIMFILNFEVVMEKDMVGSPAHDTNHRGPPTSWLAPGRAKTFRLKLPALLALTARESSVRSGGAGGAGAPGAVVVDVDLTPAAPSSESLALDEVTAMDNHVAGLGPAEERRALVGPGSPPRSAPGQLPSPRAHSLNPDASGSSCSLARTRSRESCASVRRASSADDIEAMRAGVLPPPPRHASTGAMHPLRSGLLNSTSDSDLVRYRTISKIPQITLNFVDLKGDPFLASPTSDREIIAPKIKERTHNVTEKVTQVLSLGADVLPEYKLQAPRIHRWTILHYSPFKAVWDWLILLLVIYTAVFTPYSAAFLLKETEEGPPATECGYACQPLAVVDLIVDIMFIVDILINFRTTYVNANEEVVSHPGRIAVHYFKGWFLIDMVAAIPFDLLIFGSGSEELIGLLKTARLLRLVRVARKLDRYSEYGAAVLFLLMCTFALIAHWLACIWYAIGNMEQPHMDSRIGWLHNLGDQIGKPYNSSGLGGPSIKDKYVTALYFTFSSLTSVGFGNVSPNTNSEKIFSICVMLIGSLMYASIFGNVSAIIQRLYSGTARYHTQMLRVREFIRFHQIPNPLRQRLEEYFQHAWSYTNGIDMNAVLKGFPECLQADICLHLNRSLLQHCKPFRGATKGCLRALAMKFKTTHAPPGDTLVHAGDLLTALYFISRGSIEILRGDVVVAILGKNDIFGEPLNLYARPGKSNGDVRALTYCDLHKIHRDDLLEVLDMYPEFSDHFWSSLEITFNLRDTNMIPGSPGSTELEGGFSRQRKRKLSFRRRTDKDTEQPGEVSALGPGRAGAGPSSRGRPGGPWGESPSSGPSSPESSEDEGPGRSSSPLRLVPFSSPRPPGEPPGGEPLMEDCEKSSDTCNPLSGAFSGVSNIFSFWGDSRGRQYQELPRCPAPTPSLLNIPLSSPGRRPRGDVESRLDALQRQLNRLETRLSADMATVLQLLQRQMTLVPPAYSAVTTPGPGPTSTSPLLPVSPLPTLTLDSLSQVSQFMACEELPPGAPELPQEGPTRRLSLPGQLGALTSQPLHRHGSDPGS

The first experiment has as its system Pseudomonas aeruginosa. Description: Inhibition of biofilm formation in Pseudomonas aeruginosa PAO1 at 10 uM incubated for 10 hrs by crystal violet staining based microtiter plate method.
Settings: not given
Type of experiment: functional, organism-based. In short, it runs like this:
(§1)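 PAO1 or PA14 grown at 37 °C with 10 µM compound or vehicle. Expressed as percent biofilm biomass versus vehicle-treated control; mean ± SEM.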
As for `CCCCOc1ccc(Cl)c(OCCCC)c1/N=N/c1c(O)ccc2ccccc12`, the inhibition entry was “inactive”.

As for `CCCCOc1cc(Cl)cc(OCCCC)c1/N=N/c1c(O)ccc2ccccc12`, the inhibition entry was “inactive”.

Regarding `CCCCOc1cc(Cl)c(/N=N/c2c(O)ccc3ccccc23)c(OCCCC)c1`, the inhibition result is “inactive”.

The subject of the next experiment is Pseudomonas aeruginosa. Description: Inhibition of biofilm formation in Pseudomonas aeruginosa PAO1 at 10 uM incubated for 10 hrs by crystal violet staining based microtiter plate method relative to control. Particulars: PAO1, 10 h. Type of experiment: functional. The essentials: as §1
Take `O=C(CCCS(=O)(=O)c1ccccc1)Nc1cc[nH]c(=O)n1`: the inhibition at 10 µM lay in the range of 40 to 60%.

Turning to `O=C(c1cn(CCCNCc2ccc(Oc3ccc(Cl)cc3)cc2)nn1)N1CCOCC1`, the inhibition at 10 µM fell in the range of 40 to 60%.

Take `O=C(CCCS(=O)(=O)c1ccccc1)Nc1nc(=O)[nH]cc1F`: the inhibition at 10 µM lay in the range of 40 to 60%.

In the case of `Cc1ccc(NC(=O)c2ccc3c(c2)CC(c2ccc(Cl)cc2)OC3=O)cc1C` (stereo not drawn), the inhibition at 10 µM was in the range of 40 to 60%.

In turn, `CCCCCCCc1[nH]c2ccc([N+](=O)[O-])cc2c(=O)c1CO` displayed an inhibition at 10 µM of 40 to 60%.

On to `Cc1ccc(N(C)C(=O)c2ccc3c(c2)CC(c2ccc(Cl)cc2)OC3=O)cc1C` (stereo not drawn), for which the inhibition at 10 µM is 40 to 60%.

In the case of `O=C(CCNC(=O)c1cccc([N+](=O)[O-])c1)NC1CCOC1=O` (stereo not drawn), the inhibition at 10 µM was 40 to 60%.

In the case of `O=C(CCCC(=O)c1cccc([N+](=O)[O-])c1)NC1CCCC1`, the inhibition at 10 µM fell in the range of 40 to 60%.

Turning to `O=C(CCNC(=O)c1cccc([N+](=O)[O-])c1)Nc1nc(=O)[nH]cc1F`, the inhibition at 10 µM was in the range of 40 to 60%.

For the compound `O=C(CCCS(=O)(=O)c1ccccc1)NC1CCOC1=O` (stereo not drawn), the inhibition at 10 µM lay in the range of 40 to 60%.

The subject of the next experiment is Pseudomonas aeruginosa. Nature of the experiment: Inhibition of biofilm formation in Pseudomonas aeruginosa PA14 at 10 uM incubated for 10 hrs by crystal violet staining based microtiter plate method. The class given is functional, organism-based.
Settings: not given
In short, it runs like this: as §1
On to `CCCCOc1ccc(Cl)c(OCCCC)c1/N=N/c1c(O)ccc2ccccc12`, for which the inhibition entry was “inactive”.

For the compound `CCCCOc1cc(Cl)cc(OCCCC)c1/N=N/c1c(O)ccc2ccccc12`, the inhibition result was “inactive”.

`CCCCOc1cc(Cl)c(/N=N/c2c(O)ccc3ccccc23)c(OCCCC)c1`: the inhibition entry was “inactive”.

Another experiment has as its system Pseudomonas aeruginosa. Description: Inhibition of biofilm formation in Pseudomonas aeruginosa PA14 at 10 uM incubated for 10 hrs by crystal violet staining based microtiter plate method relative to control. Type of experiment: functional. Conditions: PA14, 10 h. The essentials:
as §1
Take `O=C(CCCS(=O)(=O)c1ccccc1)Nc1cc[nH]c(=O)n1`: the inhibition at 10 µM was in the range of 40 to 60%.

`O=C(c1cn(CCCNCc2ccc(Oc3ccc(Cl)cc3)cc2)nn1)N1CCOCC1` came in with an inhibition at 10 µM of 40 to 60%.

`O=C(CCCS(=O)(=O)c1ccccc1)Nc1nc(=O)[nH]cc1F` returned an inhibition at 10 µM of 40 to 60%.

For the compound `Cc1ccc(NC(=O)c2ccc3c(c2)CC(c2ccc(Cl)cc2)OC3=O)cc1C` (stereo not drawn), the inhibition at 10 µM was in the range of 40 to 60%.

In turn, `CCCCCCCc1[nH]c2ccc([N+](=O)[O-])cc2c(=O)c1CO` displayed an inhibition at 10 µM of 40 to 60%.

Compound `Cc1ccc(N(C)C(=O)c2ccc3c(c2)CC(c2ccc(Cl)cc2)OC3=O)cc1C` (stereo not drawn) showed an inhibition at 10 µM of 40 to 60%.

In turn, `O=C(CCNC(=O)c1cccc([N+](=O)[O-])c1)NC1CCOC1=O` (stereo not drawn) gave an inhibition at 10 µM of 40 to 60%.

`O=C(CCCC(=O)c1cccc([N+](=O)[O-])c1)NC1CCCC1` came in with an inhibition at 10 µM of 40 to 60%.

Regarding `O=C(CCNC(=O)c1cccc([N+](=O)[O-])c1)Nc1nc(=O)[nH]cc1F`, the inhibition at 10 µM is 40 to 60%.

`O=C(CCCS(=O)(=O)c1ccccc1)NC1CCOC1=O` (stereo not drawn) returned an inhibition at 10 µM of 40 to 60%.

The target of the next experiment is T1, Transcriptional regulator MvfR (Pseudomonas aeruginosa PA14) (UniProt A0A072ZLE6).
T1 sequence (whole entry): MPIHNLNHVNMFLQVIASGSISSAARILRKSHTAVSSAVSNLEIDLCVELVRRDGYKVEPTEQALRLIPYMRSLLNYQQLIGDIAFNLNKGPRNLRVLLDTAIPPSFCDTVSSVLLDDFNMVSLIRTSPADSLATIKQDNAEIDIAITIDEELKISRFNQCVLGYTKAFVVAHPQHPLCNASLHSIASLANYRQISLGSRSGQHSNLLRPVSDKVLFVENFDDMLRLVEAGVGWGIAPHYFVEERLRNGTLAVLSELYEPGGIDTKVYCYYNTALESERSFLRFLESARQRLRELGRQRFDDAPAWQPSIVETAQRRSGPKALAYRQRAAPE
Nature of the experiment: Inhibition of Pseudomonas aeruginosa PAO1 PqsR assessed as reduction in pyocyanin production level at 10 uM measured after 10 mins by spectrometry based analysis.
Settings: not given
In short, it runs like this: (§2)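 PAO1 cultured with or without 10 µM compound. Pyocyanin quantified by a spectrometry-based method and expressed as percent of vehicle-treated control. Mean ± SEM of at least 32 replicates.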
`CCCCOc1ccc(Cl)c(OCCCC)c1/N=N/c1c(O)ccc2ccccc12`: the inhibition result was “inactive”.

With `CCCCOc1cc(Cl)cc(OCCCC)c1/N=N/c1c(O)ccc2ccccc12`, the inhibition result is “inactive”.

In the case of `CCCCOc1cc(Cl)c(/N=N/c2c(O)ccc3ccccc23)c(OCCCC)c1`, the inhibition entry was “inactive”.

The next experiment deals with T1, Transcriptional regulator MvfR (Pseudomonas aeruginosa PA14). Nature of the experiment: Inhibition of Pseudomonas aeruginosa PAO1 PqsR assessed as increase in pyocyanin production level at 10 uM measured after 10 mins by spectrometry based analysis relative to control.
Settings: not given
In short, it runs like this: as §2
For `O=C(CCCS(=O)(=O)c1ccccc1)Nc1cc[nH]c(=O)n1`, the inhibition fell in the range of 20 to 90%.

On to `O=C(CCCS(=O)(=O)c1ccccc1)Nc1nc(=O)[nH]cc1F`, for which the inhibition lay within 20 to 90%.

`O=C(CCNC(=O)c1cccc([N+](=O)[O-])c1)Nc1nc(=O)[nH]cc1F`: the inhibition is 20 to 90%.

The target in another experiment is Transcriptional activator protein LasR (Pseudomonas aeruginosa (strain ATCC 15692 / PAO1 / 1C / PRS 101 / LMG12228)) (UniProt P25084). Description: Inhibition of Pseudomonas aeruginosa PAO1 LasR transfected with lasB-GFP at 10 uM measured after 12 hrs by fluorescence based microtiter plate reader method.
Chain of Transcriptional activator protein LasR (Pseudomonas aeruginosa (strain ATCC 15692 / PAO1 / 1C / PRS 101 / LMG12228)) (P25084 whole entry): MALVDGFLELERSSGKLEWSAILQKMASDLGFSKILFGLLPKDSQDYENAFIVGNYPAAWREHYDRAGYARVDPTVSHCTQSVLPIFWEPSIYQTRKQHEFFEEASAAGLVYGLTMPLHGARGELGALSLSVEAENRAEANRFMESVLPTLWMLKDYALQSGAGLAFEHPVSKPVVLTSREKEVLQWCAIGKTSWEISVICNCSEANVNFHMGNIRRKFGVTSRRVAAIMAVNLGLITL
Settings: not given
In short, it runs like this:
(§3)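 GFP reporter strains (PqsR: PA14 pAW1::GFP; LasR: PAO1 lasB::GFP) grown 12 h in LB broth with 5% BSA, with or without 10 µM compound.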
With `O=C(CCCS(=O)(=O)c1ccccc1)Nc1nc(=O)[nH]cc1F`, the inhibition result is “inactive”.

Consider `O=C(CCNC(=O)c1cccc([N+](=O)[O-])c1)Nc1nc(=O)[nH]cc1F`, for which the inhibition result is “inactive”.

The next experiment addresses T1, Transcriptional regulator MvfR (Pseudomonas aeruginosa PA14). Nature of the experiment: Inhibition of Pseudomonas aeruginosa PA14 PqsR transfected with pAW1-GFP at 10 uM measured after 12 hrs by fluorescence based microtiter plate reader method.
Settings: not given
The essentials:
as §3
As to `O=C(CCCS(=O)(=O)c1ccccc1)Nc1nc(=O)[nH]cc1F`, the inhibition result is “inactive”.

On to `O=C(CCNC(=O)c1cccc([N+](=O)[O-])c1)Nc1nc(=O)[nH]cc1F`, for which the inhibition entry is “Active”.

Tested on in the next experiment: not listed separately
Nature of the experiment: Inhibition of quorum sensing system in Pseudomonas aeruginosa assessed as reduction of rhamnolipids level at 10 uM measured after 24 hrs by methylene-blue based assay relative to control.
Settings: not given
In short, it runs like this: (§4)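 P. aeruginosa grown 24 h with or without 10 µM compound. Rhamnolipids quantified by methylene-blue assay against a six-point standard curve of commercial rhamnolipids.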
Take `O=C(CCNC(=O)c1cccc([N+](=O)[O-])c1)NC1CCOC1=O` (stereo not drawn): the inhibition was in the range of 30 to 50%.

On to `O=C(CCCC(=O)c1cccc([N+](=O)[O-])c1)NC1CCCC1`, for which the inhibition was in the range of 30 to 50%.

As for `O=C(CCCS(=O)(=O)c1ccccc1)NC1CCOC1=O` (stereo not drawn), the inhibition fell in the range of 30 to 50%.

A further experiment has as its target Voltage-gated inwardly rectifying potassium channel KCNH2 (Homo sapiens, UniProt Q12809). Nature of the experiment: Inhibition of human ERG.
Settings: not given
Compound `O=C(CCCS(=O)(=O)c1ccccc1)Nc1cc[nH]c(=O)n1` showed an IC50 of 67.8 µM.

`O=C(c1cn(CCCNCc2ccc(Oc3ccc(Cl)cc3)cc2)nn1)N1CCOCC1` came in with an IC50 of 0.678 µM.

Compound `O=C(CSc1nc2cc([N+](=O)[O-])ccc2[nH]1)Nc1ccc(Oc2ccccc2)cc1` returned an IC50 of 8.24 µM.

`O=C(CCCS(=O)(=O)c1ccccc1)Nc1nc(=O)[nH]cc1F` registered an IC50 of 40.5 µM.

As for `Cc1ccc(NC(=O)c2ccc3c(c2)CC(c2ccc(Cl)cc2)OC3=O)cc1C` (stereo not drawn), the midpoint of inhibition, the IC50, lay at 6.77 µM.

The compound `Cc1ccc(N(C)C(=O)c2ccc3c(c2)CC(c2ccc(Cl)cc2)OC3=O)cc1C` (stereo not drawn) yielded an IC50 of 2.92 µM.

In turn, `O=C(CCNC(=O)c1cccc([N+](=O)[O-])c1)NC1CCOC1=O` (stereo not drawn) displayed an IC50 of 904 µM. Against the preceding compound, the IC50 is about 310-fold higher.

The compound `O=C(CCCC(=O)c1cccc([N+](=O)[O-])c1)NC1CCCC1` came in with an IC50 of 20.4 µM.

Compound `CCCCOc1ccc(Cl)c(OCCCC)c1/N=N/c1c(O)ccc2ccccc12` showed an IC50 of 0.38 µM. Compared with the last compound, the IC50 is about 54-fold lower.

Compound `O=C(CCNC(=O)c1cccc([N+](=O)[O-])c1)Nc1nc(=O)[nH]cc1F` came in with an IC50 of 356 µM.

`CCCCOc1cc(Cl)c(/N=N/c2c(O)ccc3ccccc23)c(OCCCC)c1` came in with an IC50 of 0.4 µM.

The compound `O=C(CCCS(=O)(=O)c1ccccc1)NC1CCOC1=O` (stereo not drawn) gave an IC50 of 109 µM. This IC50 lies about 270-fold higher than the previous one.

Tested on in another experiment: not listed separately
Description: Inhibition of quorum sensing system in Pseudomonas aeruginosa assessed as reduction of rhamnolipids level at 10 uM measured after 24 hrs by methylene-blue based assay.
Settings: not given
The essentials:
as §4
On to `O=C(c1cn(CCCNCc2ccc(Oc3ccc(Cl)cc3)cc2)nn1)N1CCOCC1`, for which the inhibition result is “inactive”.

In the next experiment the test system is Pseudomonas aeruginosa. Nature of the experiment: Inhibition of pyocyanin production in Pseudomonas aeruginosa at 1 uM relative to control. Type of experiment: functional.
Settings: not given
Compound `O=C(CSc1nc2cc([N+](=O)[O-])ccc2[nH]1)Nc1ccc(Oc2ccccc2)cc1` returned an inhibition at 1 µM of 95%.

The test system of a further experiment is Pseudomonas aeruginosa. Description: Inhibition of pyocyanin production in Pseudomonas aeruginosa at 100 uM relative to control. Type of experiment: functional.
Settings: not given
In turn, `CCCCCCCCCNC(=O)CC(=O)c1ccccc1` showed an inhibition at 100 µM of 90%.

The subject of a further experiment is Pseudomonas aeruginosa. Nature of the experiment: Inhibition of pyocyanin production in Pseudomonas aeruginosa at 50 uM relative to control. The class given is functional.
Settings: not given
`O=C(Cc1ccc(Br)cc1)N[C@H]1CCOC1=O` gave an inhibition at 50 µM of 10 to 30%.

In a further experiment the test system is Pseudomonas aeruginosa. Nature of the experiment: Inhibition of pyoverdin production in Pseudomonas aeruginosa at 10 uM relative to control. Type of experiment: functional.
Settings: not given
As to `O=C1C=C(Br)/C(=C/Br)O1`, the inhibition at 10 µM is > 90%.

In another experiment the test system is Pseudomonas aeruginosa. Description: Inhibition of biofilm formation in Pseudomonas aeruginosa at 50 uM relative to control. Type of experiment: functional.
Settings: not given
In the case of `O=C(Cc1ccc(Br)cc1)N[C@H]1CCOC1=O`, testing at 50 µM gave an inhibition of 40%.

Another experiment has as its target T1, Transcriptional regulator MvfR (Pseudomonas aeruginosa PA14). Description: Inhibition of Pseudomonas aeruginosa PqsR at 5 uM relative to control.
Settings: not given
`CCCCCCCc1[nH]c2ccc([N+](=O)[O-])cc2c(=O)c1CO`: the inhibition came out at 100%.

Usually inhibition stands for the percentage by which the read-out fell short of the control. The term IC50 denotes the point on the concentration scale where inhibition reaches its midpoint. Low readings indicate inhibition by little substance, high ones a need for much substance.
